In experiment [1] the test system is Serine/threonine-protein kinase N1 (Homo sapiens), Q16512 [V901I]. Kind of experiment: Inhibition of human PRK1 V901I mutant (498 to end residues) at 1 uM using KKLNRTLSFAEPG as substrate measured after 40 mins in presence of [gamma33P]ATP by scintillation counting method relative to control. The method, boiled down: (§1)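 Percent inhibition of kinase activity at a single compound concentration, measured by the outsourced Eurofins KinaseProfiler panel. Values are the mean of two independent experiments.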

The test system of a further experiment is A549. Kind of experiment: Induction of apoptosis in human A549 cells after 48 hrs by AnnexinV-FITC staining-based flow cytometric analysis. It counts as functional, cell-based. On the technique in general: Flow cytometry measures light scatter and fluorescence of single cells or particles in a stream.
The test system of experiment [2] is NCI-H1299. The experiment in a line: Antitumour activity against human H1299 cells xenografted in Balb/c mouse assessed as inhibition of Rb phosphorylation at Ser 780 residue at 20 to 80 mg/kg, po administered for 3 weeks by […] based light microscopic analysis. It counts as functional, organism-based. The method in brief: (§2)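 Tumours came from the H1299 oral-dosing xenograft run for 3 weeks. Formalin-fixed, paraffin-embedded 5-µm sections were deparaffinized and rehydrated. Primary antibodies (CDK9, cyclin T1, p-Rb Ser780, RNAPII CTD Ser5, Oct4) used at 1:100 overnight at 4 °C. Biotinylated secondary for 1 h at room temperature, then ABC-peroxidase/DAB, hematoxylin counterstain and light microscopy.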
In general terms: Xenograft models place foreign cells or tissue in a host animal.

Experiment [3] relates to NCI-H1299. The experiment in a line: Antitumour activity against human H1299 cells xenografted in Balb/c mouse assessed as inhibition of tumour growth at 80 mg/kg, po administered for 21 days by digital caliper method relative to control. It counts as functional. Particulars: 504 h, read-out: TGI. The method in brief: (§3)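 Female nude mice, 6-8 weeks old, injected subcutaneously with 1×10^6 H1299 cells (100 µL of a 1×10^7/mL suspension in serum-free medium). At 100-120 mm3, randomized into groups of 5. Dosed orally each day for 21 days with drug dissolved in DMSO, or with vehicle. Caliper measurements and body weight taken every other day. Volume = short²×long×0.5. Growth inhibition based on change in volume relative to vehicle. Tumours weighed at the end.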

The subject of experiment [4] is NCI-H1299. The experiment in a line: Inhibition of colony formation in human H1299 cells after 12 days by crystal violet staining based assay. It counts as functional, cell-based. The method, boiled down: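 Cells exposed to compound, then washed, trypsinized and reseeded at 300 cells per well in 6-well plates. Colonies grew 10-14 days (legend: 12 days), were fixed in methanol 30 min, stained overnight with 0.5% crystal violet and imaged.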

Experiment [5] has as its target Cyclin-dependent kinase 9 (Homo sapiens) (UniProt P50750). Particulars: 0.25 to 1 uM.
For experiment [6], the target named is Activin receptor type-1B (Homo sapiens) (UniProt P36896). Kind of experiment: Inhibition of recombinant human ALK4 (150 to end residues) at 1 uM using casein as substrate measured after 40 mins in presence of [gamma33P]ATP by scintillation counting method relative to control.
In experiment [7] the target is Tyrosine-protein kinase ABL1 (Homo sapiens) (UniProt P00519). Kind of experiment: Inhibition of human ABL1 at 1 uM using EAIYAAPFAKKK as substrate measured after 40 mins by [gamma33P]ATP by scintillation counting method relative to control. The method, boiled down: as §1
For experiment [8], the system named is NCI-H1299. The experiment in a line: Antitumour activity against human H1299 cells xenografted in Balb/c mouse assessed as effect on CDK9 level at 20 to 80 mg/kg, po administered for 3 weeks by […] based light microscopic analysis. It counts as functional, organism-based. The method in brief:
as §2

Experiment [9] has as its target Cytoplasmic tyrosine-protein kinase BMX (Homo sapiens) (UniProt P51813). Kind of experiment: Inhibition of full-length recombinant human BMX at 1 uM using poly(Glu, Tyr) 4:1 as substrate measured after 40 mins in presence of [gamma33P]ATP by scintillation counting method relative to control. The method, boiled down:
as §1

The target of experiment [10] is ALK tyrosine kinase receptor (Homo sapiens) (UniProt Q9UM73). Kind of experiment: Inhibition of recombinant human ALK (1058 to end residues) at 1 uM using KKKSPGEYVNIEF as substrate measured after 40 mins in presence of [gamma33P]ATP by scintillation counting method relative to control.
Experiment [11] concerns the target Dual specificity tyrosine-phosphorylation-regulated kinase 3 (Homo sapiens) (UniProt O43781). The experiment in a line: Inhibition of recombinant full-length human DYRK3 at 1 uM using RRRFRPASPLRGPPK as substrate measured after 40 mins in presence of [gamma33P]ATP by scintillation counting method relative to control.
Experiment [12] deals with TGF-beta receptor type-2 (Homo sapiens) (UniProt P37173). The experiment in a line: Inhibition of human TGFBR2 (188 to end residues) at 1 uM using myelin basic protein as substrate measured after 120 mins in presence of [gamma33P]ATP by scintillation counting method relative to control. The method, boiled down: as §1
Experiment [13] addresses Serine/threonine-protein kinase PRP4 homolog (Homo sapiens) (UniProt Q13523). Kind of experiment: Inhibition of human PRP4 (663 to end residues) at 1 uM using casein as substrate measured after 120 mins in presence of [gamma33P]ATP by scintillation counting method relative to control. The method in brief: (§4)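 Single-point inhibition at 1 µM was measured in the Eurofins KinaseProfiler panel. Values are the mean of two independent experiments.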

For experiment [14], the system named is NCI-H1299. Kind of experiment: Antitumour activity against human H1299 cells xenografted in Balb/c mouse assessed as inhibition of tumour growth at 40 mg/kg, po administered for 21 days by digital caliper method relative to control. It counts as functional. Particulars: 504 h, read-out: TGI. The method in brief: as §3
The subject of experiment [15] is Hepatocyte growth factor receptor (Homo sapiens), P08581 [Y1230H]. Kind of experiment: Inhibition of recombinant human MET A1209G/V1290L/Y1248H mutant (974 to end residues) at 1 uM using KKKGQEEEYVFIE as substrate measured after 40 mins in presence of [gamma33P]ATP by scintillation counting method relative to control.
The subject of experiment [16] is Angiopoietin-1 receptor (Homo sapiens), Q02763 [Q939H,Q940H,R849W]. Kind of experiment: Inhibition of human Tie2 Q939H/Q940H/R849W mutant (771 to end residues) at 1 uM using EFPIYDFLPAKKK as substrate measured after 40 mins in presence of [gamma33P]ATP by scintillation counting method relative to control. The method, boiled down:
as §4

The target in experiment [17] is cAMP-dependent protein kinase catalytic subunit alpha (Homo sapiens) (UniProt P17612). The experiment in a line: Inhibition of recombinant full-length human PKA at 1 uM using Kemptide as substrate measured after 40 mins in presence of [gamma33P]ATP by scintillation counting method relative to control. The method in brief: as §4
The target of experiment [18] is Rho-associated protein kinase 1 (Homo sapiens) (UniProt Q13464). Kind of experiment: Inhibition of recombinant human ROCK1 (17 to 535 residues) at 1 uM using KEAKEKRQEQIAKR as substrate incubated for 40 mins in presence of [gamma-33P]ATP by radiometric assay relative to control. The method, boiled down:
as §4

For experiment [19], the target named is Aurora kinase C (Homo sapiens) (UniProt Q9UQB9). The experiment in a line: Inhibition of recombinant human AURKC (35 to end residues) at 1 uM using AKRRRLSSLRA as substrate measured after 40 mins in presence of [gamma33P]ATP by scintillation counting method relative to control.

Each structure is given as a SMILES string. Calls of active or inactive are those of the source. No cut-off for these calls is given here.

Angiopoietin-1 receptor (Homo sapiens), Q02763 [Q939H,Q940H,R849W], sequence (Q02763 whole entry R849W/Q939H/Q940H): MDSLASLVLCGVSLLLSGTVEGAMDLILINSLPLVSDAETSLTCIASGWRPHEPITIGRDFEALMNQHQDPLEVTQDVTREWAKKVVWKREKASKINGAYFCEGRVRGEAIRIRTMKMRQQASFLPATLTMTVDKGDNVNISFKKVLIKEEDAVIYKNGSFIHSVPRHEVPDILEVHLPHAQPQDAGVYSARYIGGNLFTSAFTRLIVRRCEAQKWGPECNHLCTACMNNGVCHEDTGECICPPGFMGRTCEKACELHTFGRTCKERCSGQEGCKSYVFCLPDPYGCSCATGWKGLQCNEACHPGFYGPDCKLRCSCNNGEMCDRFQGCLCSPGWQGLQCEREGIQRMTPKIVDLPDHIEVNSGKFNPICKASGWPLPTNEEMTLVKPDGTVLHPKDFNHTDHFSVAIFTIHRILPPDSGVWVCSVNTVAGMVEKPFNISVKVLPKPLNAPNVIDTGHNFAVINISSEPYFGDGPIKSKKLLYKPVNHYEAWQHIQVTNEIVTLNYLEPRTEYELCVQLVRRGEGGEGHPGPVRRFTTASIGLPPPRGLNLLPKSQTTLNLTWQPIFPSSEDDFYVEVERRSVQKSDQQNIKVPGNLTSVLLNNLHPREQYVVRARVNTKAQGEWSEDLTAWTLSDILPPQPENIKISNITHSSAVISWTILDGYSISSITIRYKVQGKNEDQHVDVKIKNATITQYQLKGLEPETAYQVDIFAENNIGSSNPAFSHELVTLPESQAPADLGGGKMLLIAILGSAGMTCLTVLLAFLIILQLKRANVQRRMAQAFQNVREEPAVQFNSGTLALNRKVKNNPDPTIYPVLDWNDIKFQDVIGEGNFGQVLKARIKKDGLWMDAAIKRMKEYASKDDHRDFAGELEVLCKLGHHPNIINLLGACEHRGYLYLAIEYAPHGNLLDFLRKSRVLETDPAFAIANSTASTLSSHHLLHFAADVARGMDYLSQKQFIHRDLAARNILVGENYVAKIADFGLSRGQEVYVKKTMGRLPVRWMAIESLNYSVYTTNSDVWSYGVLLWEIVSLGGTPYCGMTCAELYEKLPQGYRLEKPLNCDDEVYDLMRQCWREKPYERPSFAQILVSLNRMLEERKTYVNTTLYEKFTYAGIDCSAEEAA
ALK tyrosine kinase receptor (Homo sapiens), sequence (Q9UM73 19-1620 limits assumed): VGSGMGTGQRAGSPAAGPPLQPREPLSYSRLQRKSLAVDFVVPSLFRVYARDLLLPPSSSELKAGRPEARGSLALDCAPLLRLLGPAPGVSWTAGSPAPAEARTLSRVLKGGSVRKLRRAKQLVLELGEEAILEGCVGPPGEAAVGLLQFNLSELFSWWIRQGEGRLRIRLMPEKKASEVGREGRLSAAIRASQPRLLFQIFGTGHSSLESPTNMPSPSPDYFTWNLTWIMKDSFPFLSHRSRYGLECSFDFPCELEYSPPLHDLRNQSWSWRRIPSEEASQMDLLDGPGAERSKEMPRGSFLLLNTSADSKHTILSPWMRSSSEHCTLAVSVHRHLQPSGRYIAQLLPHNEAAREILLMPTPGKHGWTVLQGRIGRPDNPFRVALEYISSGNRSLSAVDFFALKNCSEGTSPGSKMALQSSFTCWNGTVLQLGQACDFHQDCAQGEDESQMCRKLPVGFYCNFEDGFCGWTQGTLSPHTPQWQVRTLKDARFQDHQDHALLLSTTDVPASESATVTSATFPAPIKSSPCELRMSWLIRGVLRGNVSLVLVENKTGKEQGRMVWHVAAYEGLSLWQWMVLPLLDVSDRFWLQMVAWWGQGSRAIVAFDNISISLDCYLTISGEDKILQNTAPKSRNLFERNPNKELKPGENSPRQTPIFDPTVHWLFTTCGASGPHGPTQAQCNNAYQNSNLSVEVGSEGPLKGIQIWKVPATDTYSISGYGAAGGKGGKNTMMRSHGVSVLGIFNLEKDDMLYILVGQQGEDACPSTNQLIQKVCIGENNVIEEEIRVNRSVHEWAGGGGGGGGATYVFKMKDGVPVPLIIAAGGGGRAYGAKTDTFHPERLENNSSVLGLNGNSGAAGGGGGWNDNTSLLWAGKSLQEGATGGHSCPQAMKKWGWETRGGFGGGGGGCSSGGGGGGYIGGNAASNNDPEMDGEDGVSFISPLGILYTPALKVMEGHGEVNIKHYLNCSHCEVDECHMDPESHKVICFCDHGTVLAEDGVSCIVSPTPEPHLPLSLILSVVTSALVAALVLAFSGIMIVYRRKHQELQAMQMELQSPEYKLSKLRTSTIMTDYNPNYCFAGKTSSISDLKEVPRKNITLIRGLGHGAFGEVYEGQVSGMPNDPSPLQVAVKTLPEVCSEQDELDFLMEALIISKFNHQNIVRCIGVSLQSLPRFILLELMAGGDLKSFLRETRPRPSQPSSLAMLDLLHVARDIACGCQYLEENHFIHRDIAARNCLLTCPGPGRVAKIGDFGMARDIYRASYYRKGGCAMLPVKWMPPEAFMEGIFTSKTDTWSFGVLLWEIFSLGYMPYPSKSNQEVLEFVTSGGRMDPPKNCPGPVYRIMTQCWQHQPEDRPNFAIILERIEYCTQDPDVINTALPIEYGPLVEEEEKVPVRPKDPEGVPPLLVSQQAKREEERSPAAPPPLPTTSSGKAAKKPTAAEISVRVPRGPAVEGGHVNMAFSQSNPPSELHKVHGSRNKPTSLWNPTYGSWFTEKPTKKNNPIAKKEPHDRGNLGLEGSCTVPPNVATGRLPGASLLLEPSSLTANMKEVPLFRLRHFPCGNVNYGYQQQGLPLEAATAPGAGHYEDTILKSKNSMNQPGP
Serine/threonine-protein kinase N1 (Homo sapiens), Q16512 [V901I], sequence (Q16512 whole entry V901I): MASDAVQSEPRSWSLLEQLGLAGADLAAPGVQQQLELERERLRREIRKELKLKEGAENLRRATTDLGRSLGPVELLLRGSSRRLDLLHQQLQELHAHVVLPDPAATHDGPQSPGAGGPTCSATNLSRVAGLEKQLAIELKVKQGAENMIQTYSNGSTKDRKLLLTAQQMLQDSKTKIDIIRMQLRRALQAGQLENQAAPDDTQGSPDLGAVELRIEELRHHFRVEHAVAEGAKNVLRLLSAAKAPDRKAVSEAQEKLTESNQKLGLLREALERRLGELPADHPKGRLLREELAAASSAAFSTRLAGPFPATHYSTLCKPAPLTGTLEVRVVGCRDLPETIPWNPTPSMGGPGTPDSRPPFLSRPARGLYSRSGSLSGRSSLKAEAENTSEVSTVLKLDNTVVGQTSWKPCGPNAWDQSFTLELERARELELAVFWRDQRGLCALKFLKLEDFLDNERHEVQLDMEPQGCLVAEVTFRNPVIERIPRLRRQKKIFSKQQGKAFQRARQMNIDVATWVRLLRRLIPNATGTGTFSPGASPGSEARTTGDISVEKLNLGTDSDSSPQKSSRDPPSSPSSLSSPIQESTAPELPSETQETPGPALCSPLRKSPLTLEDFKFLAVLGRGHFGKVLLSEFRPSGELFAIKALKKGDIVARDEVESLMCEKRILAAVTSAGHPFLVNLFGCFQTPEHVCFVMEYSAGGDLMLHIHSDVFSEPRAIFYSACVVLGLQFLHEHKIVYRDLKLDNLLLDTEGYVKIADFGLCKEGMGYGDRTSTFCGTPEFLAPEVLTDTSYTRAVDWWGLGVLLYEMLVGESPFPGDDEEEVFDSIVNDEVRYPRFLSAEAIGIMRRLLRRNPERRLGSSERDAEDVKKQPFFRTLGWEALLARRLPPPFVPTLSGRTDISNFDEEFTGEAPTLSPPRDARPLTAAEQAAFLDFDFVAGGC
Rho-associated protein kinase 1 (Homo sapiens), sequence (Q13464 2-1354 limits assumed): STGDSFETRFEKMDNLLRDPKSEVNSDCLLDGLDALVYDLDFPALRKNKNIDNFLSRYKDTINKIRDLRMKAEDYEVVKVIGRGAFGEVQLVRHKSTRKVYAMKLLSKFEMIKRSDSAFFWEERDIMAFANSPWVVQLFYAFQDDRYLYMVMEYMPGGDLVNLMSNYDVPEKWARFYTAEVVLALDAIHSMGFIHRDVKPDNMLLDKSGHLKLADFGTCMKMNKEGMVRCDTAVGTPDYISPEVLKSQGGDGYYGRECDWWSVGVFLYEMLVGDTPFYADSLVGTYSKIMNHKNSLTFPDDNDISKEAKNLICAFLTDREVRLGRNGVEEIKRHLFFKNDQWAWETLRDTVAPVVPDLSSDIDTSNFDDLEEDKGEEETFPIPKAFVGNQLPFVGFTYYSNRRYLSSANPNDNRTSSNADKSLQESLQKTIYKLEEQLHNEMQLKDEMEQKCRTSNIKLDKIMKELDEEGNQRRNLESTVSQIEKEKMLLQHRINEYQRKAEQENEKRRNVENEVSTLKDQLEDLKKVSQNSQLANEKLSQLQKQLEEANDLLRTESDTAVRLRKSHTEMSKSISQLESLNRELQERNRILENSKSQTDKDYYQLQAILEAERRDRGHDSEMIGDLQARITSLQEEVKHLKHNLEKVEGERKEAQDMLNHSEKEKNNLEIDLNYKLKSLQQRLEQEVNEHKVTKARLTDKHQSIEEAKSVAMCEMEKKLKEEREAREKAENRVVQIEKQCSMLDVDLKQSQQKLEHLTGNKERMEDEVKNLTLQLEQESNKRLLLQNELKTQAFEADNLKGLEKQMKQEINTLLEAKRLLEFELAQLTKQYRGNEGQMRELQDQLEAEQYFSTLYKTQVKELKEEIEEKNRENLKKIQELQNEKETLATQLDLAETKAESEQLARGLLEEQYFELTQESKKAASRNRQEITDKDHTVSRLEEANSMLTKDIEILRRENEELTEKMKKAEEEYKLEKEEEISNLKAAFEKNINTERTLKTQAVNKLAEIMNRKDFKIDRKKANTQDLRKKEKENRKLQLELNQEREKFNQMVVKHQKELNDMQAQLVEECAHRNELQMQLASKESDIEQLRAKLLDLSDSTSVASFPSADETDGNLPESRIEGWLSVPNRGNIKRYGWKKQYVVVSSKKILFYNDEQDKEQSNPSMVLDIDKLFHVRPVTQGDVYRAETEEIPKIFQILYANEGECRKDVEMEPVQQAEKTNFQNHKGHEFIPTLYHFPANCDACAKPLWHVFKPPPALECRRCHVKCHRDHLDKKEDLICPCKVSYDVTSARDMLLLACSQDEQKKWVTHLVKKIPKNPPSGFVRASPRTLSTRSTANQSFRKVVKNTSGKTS

In general, inhibition refers to the drop in the measured response relative to a control, in per cent. On to `CN(C)C(=O)c1cc2cnc(Nc3ccc(NC(=O)CCCCCCCN=C=S)cc3)nc2n1C1CCCC1`, for which the inhibition in experiment [1] is 3%; with NCI-H1299 [4] it was “Dose-dependent effect”; in experiment [6], 3%; in experiment [7], 88%; in experiment [9], 90%; in experiment [10], -3%. Besides, the inhibition turned out to be 17% in experiment [11]; 15% in [12]; 1% in [13]; 62% in experiment [15]; 12% in [16]; 1% in [17]. Moreover, the figures for the inhibition in experiment [18] and in experiment [19] were 11% and 72%, respectively. For the same compound, the Activity entry in the experiment with A549 was “Dose-dependent effect”. In addition, in the experiment with NCI-H1299 [2], the outcome was Active. Also, in the experiment with NCI-H1299 [3], the inhibition in vivo at 80 mg/kg was determined as 94.7%. For the same compound, in [5], the inhibition entry is “Active”. In the experiment with NCI-H1299 [8], the outcome was inactive. The inhibition in vivo at 40 mg/kg in the experiment with NCI-H1299 [14] was 89.7%.

The values are drawn from ChEMBL document CHEMBL4376814, “Novel cyclin-dependent kinase 9 (CDK9) inhibitor with suppression of cancer stemness activity against non-small-cell lung cancer” (Eur J Med Chem, 2019).
